Experimental data reported in ChEMBL document CHEMBL3414496, “Synthesis and biological evaluation of novel 2-heteroarylimino-1,3-thiazolidin-4-ones as potential anti-tumor agents” (Eur J Med Chem, 2015).
Calls of active or inactive are those of the source. No cut-off for these calls is given here.

Tested on: HT-29
Assay: Induction of cell cycle arrest in human HT-29 cells assessed as accumulation at S phase by propidium iodide staining based flow cytometry (reference value: 23.9 +/- 0.3%)
Assay type: functional
Details: not given

Row | Compound | Activity [%]
1 | CN(C)c1ccc(/C=C2\S/C(=N\c3csc(-c4ccc(Cl)cc4)c3)NC2=O)cc1 | 14.8

Tested on: HT-29
Assay: Induction of cell cycle arrest in human HT-29 cells assessed as accumulation at G2/M phase by propidium iodide staining based flow cytometry (reference value: 30 +/- 2%)
Assay type: functional
Details: not given

Row | Compound | Activity [%]
2 | CN(C)c1ccc(/C=C2\S/C(=N\c3csc(-c4ccc(Cl)cc4)c3)NC2=O)cc1 | 83.7

Tested on: HT-29
Assay: Induction of chromatin condensation in human HT-29 cells incubated for 2 days by DAPI staining based UV fluorescent microscopy
Assay type: functional, cell-based
Details: not given
In short: (§1)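 HT29 cells in 35 mm dishes treated over two days, fixed in 70% ethanol for 5 min and rinsed with PBS. Stained with 1 µM DAPI in PBS for 15 min and imaged by UV fluorescence microscopy for nuclear morphology.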

Row | Compound | Activity
3 | CN(C)c1ccc(/C=C2\S/C(=N\c3csc(-c4ccc(Cl)cc4)c3)NC2=O)cc1 | Active

Tested on: HT-29
Assay: Induction of nuclear fragmentation in human HT-29 cells incubated for 2 days by DAPI staining based UV fluorescent microscopy
Assay type: functional, cell-based
Details: not given
In short: as §1

Row | Compound | Activity
4 | CN(C)c1ccc(/C=C2\S/C(=N\c3csc(-c4ccc(Cl)cc4)c3)NC2=O)cc1 | Active

Tested on: HT-29
Assay: Induction of mitochondrial membrane potential loss in human HT-29 cells incubated for 2 days by JC1 staining based UV fluorescent microscopy
Assay type: functional, cell-based
Details: not given
In short: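 HT29 cells in dishes exposed to test agents, then 1 µM JC-1 added to the medium for 15 min at 37°C. Cells washed with warm PBS and imaged by fluorescence microscopy for J-aggregates (red channel). 50 µM CCCP for 15 min served as depolarization control.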

Row | Compound | Activity
5 | CN(C)c1ccc(/C=C2\S/C(=N\c3csc(-c4ccc(Cl)cc4)c3)NC2=O)cc1 | Active

Tested on: HT-29
Assay: Induction of ROS generation in human HT-29 cells at cytotoxic IC50 level after 4 hrs by DCF-DA staining based fluorescence assay
Assay type: functional, cell-based
Details: not given
In short: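 HT29 cells treated two days after seeding, then loaded with 50 µM DCF-DA for 15 min at 37°C. Cells trypsinized, washed and resuspended in PBS, and 30 000 cells/sample read by flow cytometry (FL-1). Expressed as % of DMSO-treated cells; […] for 1 h served as positive control. Triplicates from three independent experiments.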

Row | Compound | Activity
6 | CN(C)c1ccc(/C=C2\S/C(=N\c3csc(-c4ccc(Cl)cc4)c3)NC2=O)cc1 | Active

Tested on: HT-29
Assay: Induction of autophagy in human HT-29 cells assessed as increase in acidic vesicles by acridine orange staining based flow cytometry
Assay type: functional, cell-based
Details: not given
In short: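 HT29 cells treated for two days with daily medium changes, stained with 1 µg/ml acridine orange for 15 min, then trypsinized and suspended in PBS. FL-3 fluorescence read by flow cytometry on 30 000 cells/sample and expressed in arbitrary units relative to DMSO-treated cells. Triplicates from three independent experiments.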

Row | Compound | Activity
7 | CN(C)c1ccc(/C=C2\S/C(=N\c3csc(-c4ccc(Cl)cc4)c3)NC2=O)cc1 | Active

Tested on: HT-29
Assay: Induction of autophagy in human HT-29 cells assessed as increase in beclin-1 protein expression by Western blotting method
Assay type: functional, cell-based
Details: not given
In short: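 HT29 cells in flasks treated over two days. Total protein homogenates immunoblotted with anti-beclin-1 (1:500), with GAPDH as loading control.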

Row | Compound | Activity
8 | CN(C)c1ccc(/C=C2\S/C(=N\c3csc(-c4ccc(Cl)cc4)c3)NC2=O)cc1 | Active

Tested on: HT-29
Assay: Induction of redox status changes in human HT-29 cells assessed as RNS content by DAF-2DA staining based fluorescence assay (reference value: 100%)
Assay type: functional
Details: not given
In short: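 HT29 cells treated two days after seeding, then loaded with 1 µM DAF-2DA for 30 min at 37°C. Cells trypsinized and resuspended in PBS, and 30 000 cells/sample measured by flow cytometry (FL-1). Expressed as % of DMSO-treated cells. Triplicates from three independent experiments.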

Row | Compound | Activity [%]
9 | CN(C)c1ccc(/C=C2\S/C(=N\c3csc(-c4ccc(Cl)cc4)c3)NC2=O)cc1 | 294.4

Tested on: HT-29
Assay: Induction of redox status changes in human HT-29 cells assessed as RNS content by DHR123 staining based fluorescence assay (reference value: 100%)
Assay type: functional
Details: not given
In short: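 HT29 cells treated two days after seeding, then loaded with 25 µM DHR for 20 min at 37°C. Cells trypsinized and resuspended in PBS, and 30 000 cells/sample read by flow cytometry (FL-1). Expressed as % of DMSO controls. Triplicates from three independent experiments.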

Row | Compound | Activity [%]
10 | CN(C)c1ccc(/C=C2\S/C(=N\c3csc(-c4ccc(Cl)cc4)c3)NC2=O)cc1 | 80.1

Tested on: HT-29
Assay: Induction of redox status changes in human HT-29 cells assessed as GSH content by fluorescence based microtiter plate method (reference value: 100%)
Assay type: functional
Details: not given
In short: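 HT29 cells exposed 48 h after seeding for 24 h, then extracted into ice-cold 10% perchloric acid with 2 mM EDTA and spun at 15 000 g. GSH in the supernatant measured by a fluorescence microtiter plate method; pellet protein measured by modified Lowry. Values in nmol GSH/mg protein, shown as % of DMSO controls. Triplicates from three experiments.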

Row | Compound | Activity [%]
11 | CN(C)c1ccc(/C=C2\S/C(=N\c3csc(-c4ccc(Cl)cc4)c3)NC2=O)cc1 | 84.6

Tested on: HT-29
Assay: Inhibition of cell growth in human HT-29 cells assessed as mitotic index ratio in absence of 1 mM ascorbic acid (reference value: 1)
Assay type: functional
Details: not given
In short: (§2)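 HT29 cells treated daily from 48 h after seeding, over three days with daily medium changes, in 0.1% (v/v) DMSO vehicle. Cells trypsinised, mixed 1:1 with 0.04% trypan blue, and living cells counted by haemocytometer under microscope. Mitotic index is treated count relative to DMSO control. Triplicate determinations, two independent experiments, mean ± S.E.M.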

Row | Compound | Ratio
12 | CN(C)c1ccc(/C=C2\S/C(=N\c3csc(-c4ccc(Cl)cc4)c3)NC2=O)cc1 | 0.02

Tested on: HT-29
Assay: Inhibition of cell growth in human HT-29 cells assessed as mitotic index ratio in presence of 1 mM ascorbic acid (reference value: 1.12 +/- 0.03)
Assay type: functional
Details: not given

Row | Compound | Ratio
13 | CN(C)c1ccc(/C=C2\S/C(=N\c3csc(-c4ccc(Cl)cc4)c3)NC2=O)cc1 | 0.02

Tested on: HT-29
Assay: Cytotoxicity against human HT-29 cells after 72 hrs by MTT assay
Assay type: functional, cell-based
Details: HT-29, 72 h
In short: (§3)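 Cells seeded at 10^4/well, exposed 24 h later to graded concentrations (0.01–100 µM) for 72 h at 37°C; MTT 0.5 mg/ml for 2 h, formazan dissolved in DMSO, absorbance at 570 nm. […] Colon lines in DMEM, breast lines in RPMI, both with 10% FCS.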

Row | Compound | IC50 [µM]
14 | CN(C)c1ccc(/C=C2\S/C(=N\c3csc(-c4ccc(Cl)cc4)c3)NC2=O)cc1 | 1.5

Tested on: not listed separately
Assay: Cytotoxicity against human HCT116 cells after 72 hrs by MTT assay
Assay type: functional, cell-based
Details: HCT-116, 72 h
In short: as §3

Row | Compound | IC50 [µM]
15 | CN(C)c1ccc(/C=C2\S/C(=N\c3csc(-c4ccc(Cl)cc4)c3)NC2=O)cc1 | 0.5

Tested on: SW-620
Assay: Cytotoxicity against human SW620 cells after 72 hrs by MTT assay
Assay type: functional, cell-based
Details: SW-620, 72 h
In short: as §3

Row | Compound | IC50 [µM]
16 | CN(C)c1ccc(/C=C2\S/C(=N\c3csc(-c4ccc(Cl)cc4)c3)NC2=O)cc1 | 0.8

Tested on: MCF7
Assay: Cytotoxicity against human MCF7 cells after 72 hrs by MTT assay
Assay type: functional, cell-based
Details: MCF7, 72 h
In short: as §3

Row | Compound | IC50 [µM]
17 | CN(C)c1ccc(/C=C2\S/C(=N\c3csc(-c4ccc(Cl)cc4)c3)NC2=O)cc1 | 0.4

Tested on: MDA-MB-231
Assay: Cytotoxicity against human MDA-MB-231 cells after 72 hrs by MTT assay
Assay type: functional, cell-based
Details: MDA-MB-231, 72 h
In short: as §3

Row | Compound | IC50 [µM]
18 | CN(C)c1ccc(/C=C2\S/C(=N\c3csc(-c4ccc(Cl)cc4)c3)NC2=O)cc1 | 0.8

Tested on: HT-29
Assay: Growth inhibition of human HT-29 cells at cytotoxic IC50 level after 3 days by trypan blue dye exclusion assay
Assay type: functional
Details: not given
In short: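 HT29 cells treated 48 h after seeding, dosed daily with daily medium change over three days; drug diluted in DMSO, controls 0.1% (v/v) DMSO. Cells trypsinized, mixed 1:1 with 0.04% trypan blue, live cells counted by hematimeter. Reported as mitotic index (treated/DMSO count); triplicates from two independent experiments.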

Row | Compound | growth inhibition (GI) [%]
19 | CN(C)c1ccc(/C=C2\S/C(=N\c3csc(-c4ccc(Cl)cc4)c3)NC2=O)cc1 | 90

Tested on: HT-29
Assay: Reduction in cell growth of human HT-29 cells at cytotoxic IC50 level after 3 days by trypan blue dye exclusion assay
Assay type: functional, cell-based
Details: not given
In short: as §2

Row | Compound | inhibition
20 | CN(C)c1ccc(/C=C2\S/C(=N\c3csc(-c4ccc(Cl)cc4)c3)NC2=O)cc1 | Active

Tested on: HT-29
Assay: Induction of cell cycle arrest in human HT-29 cells assessed as accumulation at subG1 phase by propidium iodide staining based flow cytometry (reference value: 6.9 +/- 0.5%)
Assay type: functional
Details: not given

Row | Compound | Activity [%]
21 | CN(C)c1ccc(/C=C2\S/C(=N\c3csc(-c4ccc(Cl)cc4)c3)NC2=O)cc1 | 29

Tested on: HT-29
Assay: Induction of redox status changes in human HT-29 cells assessed as ROS content in absence of 1 mM ascorbic acid by DCF-DA staining based fluorescence assay (reference value: 100%)
Details: not given

Row | Compound | Activity [%]
22 | CN(C)c1ccc(/C=C2\S/C(=N\c3csc(-c4ccc(Cl)cc4)c3)NC2=O)cc1 | 177.8

Tested on: HT-29
Assay: Induction of redox status changes in human HT-29 cells assessed as ROS content in presence of 1 mM ascorbic acid by DCF-DA staining based fluorescence assay (reference value: 65.7 +/- 4.7%)
Details: not given

Row | Compound | Activity [%]
23 | CN(C)c1ccc(/C=C2\S/C(=N\c3csc(-c4ccc(Cl)cc4)c3)NC2=O)cc1 | 133.6
